Columns and labels:
PANC-1 = experiment: Antiproliferative activity against human PANC1 cells after 72 hrs by CCK8 assay; details: PANC-1, 72 h
NCI-H1975 = experiment: Antiproliferative activity against gefitinib-resistant human NCI-H1975 cells harboring FAK after 72 hrs by CCK8 assay; type: functional, cell-based; details: NCI-H1975, 72 h
Outline: (§1)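 Cells in RPMI-1640 with 10% FBS and 1% penicillin-streptomycin, 37 °C, 5% CO2. Seeded at 3,000 to 5,000 cells/well and grown one day, then exposed to compound for 72 h at 1.25 to 40 µmol/L, five replicates per concentration. CCK-8 read-out is absorbance at 450 nm. Dose-response curves used five concentrations. IC50 is the mean of at least three separate experiments.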

L02 = experiment: Antiproliferative activity against human LO2 cells after 72 hrs by CCK8 assay; details: L02, 72 h
BXPC-3 = experiment: Antiproliferative activity against human BxPC3 cells after 72 hrs by CCK8 assay; details: BXPC-3, 72 h
Ramos = experiment: Antiproliferative activity against human Ramos cells after 72 hrs by CCK8 assay; type: functional, cell-based; outline: as §1
ASPC1 = experiment: Antiproliferative activity against human AsPC1 cells after 72 hrs by CCK8 assay; details: ASPC1, 72 h

SMILES | IC50 (PANC-1) [µM] | IC50 (NCI-H1975) [µM] | IC50 (L02) [µM] | IC50 (BXPC-3) [µM] | IC50 (Ramos) [µM] | IC50 (ASPC1) [µM]
CNC(=O)c1ccccc1Nc1nc(Nc2ccc(NS(=O)(=O)c3ccc(OC)cc3)cc2)ncc1Cl | 1.8 | 4.28 | 8.37 | 24.1 | 9.1 | 3.49
CNC(=O)c1ccccc1Nc1nc(Nc2ccc(NS(=O)(=O)c3ccc(C)cc3)cc2)ncc1Cl | 2.76 | 7.07 | 28.7 | 19.4 | 6.17 | 1.55
CNC(=O)c1ccccc1Nc1nc(Nc2ccc(Oc3ccc(NS(=O)(=O)C(F)(F)F)cc3)cc2)ncc1Cl | 1.75 | 4.1 | 3.37 | 5.86 | 14.4 | 2.39
CNC(=O)c1ccccc1Nc1nc(Nc2ccc(N3CCOCC3)cc2OC)ncc1Cl | > 20 | – | 5.37 | 1.03 | – | 6.73
CNC(=O)c1ccccc1Nc1nc(Nc2ccc(NS(=O)(=O)c3ccc(F)cc3)c(OC)c2)ncc1Cl | 5.7 | 12.9 | 19.7 | 31.6 | 24.6 | 6.69
